Reference: article PMC2736802 (Drug metabolism and disposition: the biological fate of …, 2008)
“Also recorded” adds a separate entry of the source. Read-outs that look alike come from different tables or passages of the source.

Columns and labels:
P450 3A4 [1] = type: biochemical, human; settings: for % Activity Remaining: 50 μM CPE or 12 μM TFCPE; for loss in O-debenzylation activity: after a 20-min incubation compared with 0 min
Summary of the method: (§1)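 Purified P450 was reconstituted with reductase and held 20 min at room temperature, then diluted in 50 mM Hepes pH 7.5 with 2 mM GSH and 250 units catalase. Test compound was added (25–500 μM or 5–100 μM, in acetonitrile), then NADPH. Timed 9 pmol aliquots went into 50 μM BFC/1 mM NADPH in 200 mM phosphate pH 7.4 for 15 min at 37 °C. Fluorescence read at ex 409/em 530 nm; KI, kinact and t1/2 from double-reciprocal plots.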

P450 3A4 [2] = type: biochemical, human; settings: substrate testosterone; reconstituted system
P450 3A5 [3] = biological target: T1, P450 3A5 (Homo sapiens, UniProt P20815); type: biochemical; settings: in the presence of NADPH
Summary of the method: as §1

human liver microsomes = experiment: Inactivation of human liver microsomes; type: biochemical; settings: BFC assay; data not shown
[4] = tested on: dextromethorphan induced micrsomes; experiment: Inactivation of dextromethorphan induced microsomes; type: biochemical; settings: data not shown
Summary of the method: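 Human liver microsomes and dextromethorphan-induced microsomes (0.3 nmol) were incubated with test compound in the presence of catalase and GSH. Reactions were started with NADPH and sampled at 0, 5 and 12 min. Residual activity was measured by the BFC O-debenzylation fluorescence assay.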

P450 3A4 [5] = experiment: Heme analysis of inactivated P450 3A4; type: biochemical, human; settings: for % P450 Remaining by reduced-CO spectrum: 50 μM CPE or 12 μM TFCPE; for Residual Heme by HPLC: area under heme peak at 405 nm, control set to 100 %; for loss in heme: measured by HPLC, compared with the -NADPH control
Summary of the method: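 P450 3A4 was reconstituted and inactivated as in the activity assay (50 μM or 12 μM test compound, 20 min, ±NADPH). For reduced-CO spectra, 100 pmol went into 50 mM phosphate pH 7.4 with 40% glycerol and 0.6% Tergitol, was CO-bubbled and dithionite-reduced, and scanned at 400–500 nm. For heme, 100 pmol was run on C4 HPLC (30–90% acetonitrile, 0.1% TFA, 30 min) and the 405 nm peak area was set against control = 100%. Mean and S.D. of four experiments.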

P450 3A4 [6] = experiment: Formation of 7-hydroxycoumarin by P450 3A4; type: in vitro ADME, human; settings: 30 min reaction
Summary of the method: (§2)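 P450 3A4 or 3A5 (expressed in E. coli, purified) was reconstituted with test compound. Reactions were started with 1 mM NADPH, run 30 min and stopped with 15% trichloroacetic acid. 7-Hydroxycoumarin was measured by C18 HPLC (isocratic 30% methanol, 0.2% acetic acid) with fluorescence detection (ex 350/em 453 nm). Quantified from peak areas against a 7-hydroxycoumarin standard curve.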

P450 3A5 [7] = biological target: T1, P450 3A5; experiment: Formation of 7-hydroxycoumarin by P450 3A5; type: in vitro ADME; settings: 30 min reaction
Summary of the method: as §2

P450 3A4 [8] = experiment: Trapping of reactive intermediates formed by P450 3A4 with GSH; type: in vitro ADME, human; settings: incubation with P450 3A4 in the presence of GSH and NADPH
Summary of the method: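 Reconstituted P450 3A4 (0.5 nmol, with reductase and lipid) was inactivated by the test compound plus NADPH in the presence of 10 mM GSH. Reactions were stopped with 10% trifluoroacetic acid (60 μl/ml sample). Separation used a C18 column in a 5% acetonitrile/0.1% acetic acid gradient. Detection was ESI MS: full scan m/z 150–1000 plus two dependent MS/MS scans at 35% collision energy, with fluorescence detection also used.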

P450 3A4 [9] = experiment: LC-APCI-MS metabolite analysis with P450 3A4; type: in vitro ADME, human; settings: incubation with P450 3A4 and NADPH
Summary of the method: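 P450 3A4 reconstituted with reductase and lipid, then incubated with the test compound and NADPH at 37°C for 60 min. Control and inactivated samples (900 pmol each) were extracted with ethyl acetate and dried under nitrogen. Analysis was by LC-APCI-MS with UV at 319 nm, full scans m/z 100–2000, and data-dependent MS/MS on the four most intense ions.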

P450 3A5 [10] = biological target: T1, P450 3A5; experiment: LC-APCI-MS metabolite analysis with P450 3A5; type: in vitro ADME; settings: incubation with P450 3A5
Summary of the method: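 Reconstituted P450 3A5 was incubated with test compound and NADPH. Samples (900 pmol) were extracted with ethyl acetate, dried and taken up in 50% acetonitrile. Separation used C18 reverse phase with a water/acetonitrile gradient in 0.1% acetic acid, monitored by UV at 319 nm. Detection was positive-mode APCI on a linear ion trap, with full scans at m/z 100–2000 and data-dependent MS/MS.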

[11] = substrate BFC, reconstituted system

T1 sequence (P20815 whole entry): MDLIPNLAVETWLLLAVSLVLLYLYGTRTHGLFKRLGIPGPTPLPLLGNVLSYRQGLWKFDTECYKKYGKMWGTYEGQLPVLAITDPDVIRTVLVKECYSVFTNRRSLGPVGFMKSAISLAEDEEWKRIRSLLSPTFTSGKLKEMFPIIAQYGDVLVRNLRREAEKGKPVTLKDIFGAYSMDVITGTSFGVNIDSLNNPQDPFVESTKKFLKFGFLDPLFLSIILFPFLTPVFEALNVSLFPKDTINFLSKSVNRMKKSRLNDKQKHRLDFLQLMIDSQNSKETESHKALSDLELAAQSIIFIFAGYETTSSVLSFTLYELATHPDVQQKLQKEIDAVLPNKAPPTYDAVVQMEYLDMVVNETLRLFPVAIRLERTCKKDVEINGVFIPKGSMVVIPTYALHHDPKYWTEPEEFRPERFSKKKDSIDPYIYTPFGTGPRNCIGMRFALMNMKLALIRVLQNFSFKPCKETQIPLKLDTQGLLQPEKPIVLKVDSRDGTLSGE

SMILES | % Activity Remaining (P450 3A4 [1]; 0 min, +NADPH) [%] | % Activity Remaining (P450 3A4 [1]; 0 min, -NADPH) [%] | % Activity Remaining (P450 3A4 [1]; 20 min, +NADPH) [%] | % Activity Remaining (P450 3A4 [1]; 20 min, -NADPH) [%] | loss in O-debenzylation activity (P450 3A4 [1]) | Kinact (maximal rate of inactivation) (P450 3A4 [1]; [11]) [min⁻¹] | Kinact (maximal rate of inactivation) (P450 3A4 [2]) [min⁻¹] | inactivation of the BFC O-debenzylation activity of P450 3A5 (P450 3A5 [3]) | inactivation of human liver microsomes (human liver microsomes) | inactivation of dextromethorphan induced microsomes [4] | % P450 Remaining by reduced-CO spectrum (P450 3A4 [5]; 0 min, +NADPH) [%] | % P450 Remaining by reduced-CO spectrum (P450 3A4 [5]; 0 min, -NADPH) [%] | % P450 Remaining by reduced-CO spectrum (P450 3A4 [5]; 20 min, +NADPH) [%] | % P450 Remaining by reduced-CO spectrum (P450 3A4 [5]; 20 min, -NADPH) [%] | Residual Heme by HPLC (P450 3A4 [5]; +NADPH) [%] | Residual Heme by HPLC (P450 3A4 [5]; -NADPH) [%] | loss in heme (P450 3A4 [5]) | Formation of 7-OH coumarin (P450 3A4 [6]) [pmol/pmol P450/min] | Formation of 7-OH coumarin (P450 3A5 [7]) [pmol/pmol P450/min] | formation of glutathione adducts (P450 3A4 [8]) | also measured
C#CCOc1ccc2c(C(F)(F)F)cc(=O)oc2c1 [TFCPE, 7-(4-trifluoromethyl)coumarin propargyl ether] | 82 ± 5 | 88 ± 3 | 25 ± 3 | 79 ± 7 | approximately 55% | 0.04 | 0.04 | no inactivation; also recorded: neither CPE nor TFCPE showed any effect; also recorded: do not affect the activity | did not show inactivation; also recorded: neither CPE nor TFCPE led to any inactivation | did not show inactivation | 75 ± 6 | 75 ± 4 | 43 ± 4 | 62 ± 2 | 61 ± 2 | 100 ± 4 | 40% | 97.2 ± 1 | 78.8 ± 11 | formation of CPE- and TFCPE-glutathione adducts | t1/2 (P450 3A4 [1]; [11]): 16.5 min; loss in activity (P450 3A4 [1]; with the -NADPH +TFCPE control): approximately 55%; t1/2 (P450 3A4 [2]): 17 min; metabolite peak by LC-APCI-MS/UV 319 nm (P450 3A4 [9]): single metabolite peak eluting at 20.34 min; metabolite by LC-APCI-MS (P450 3A5 [10]): did not result in any metabolite
C#CCOc1ccc2ccc(=O)oc2c1 [CPE, 7-coumarin propargyl ether] | 85 ± 4 | 86 ± 5 | 50 ± 9 | 79 ± 3 | ~35% | 0.05 | 0.014 | no inactivation; also recorded: neither CPE nor TFCPE showed any effect; also recorded: do not affect the activity | did not show inactivation; also recorded: neither CPE nor TFCPE led to any inactivation | did not show inactivation | 69 ± 5 | 69 ± 7 | 67 ± 4 | 67 ± 2 | 70 ± 11 | 100 ± 9 | approximately 30% | 48.1 ± 5 | 85.5 ± 7 | formation of CPE- and TFCPE-glutathione adducts | metabolite peak by LC-APCI-MS/UV 319 nm (P450 3A4 [9]): No similar peak or any other metabolite peak was observed
